Calls of active or inactive are those of the source. No cut-off for these calls is given here.
Legend:
Aurora kinase A = target: T1, Aurora kinase A (Homo sapiens, UniProt O14965); experiment: Binding affinity to Aurora kinase A catalytic domain by competition binding assay
T1 sequence (O14965 whole entry): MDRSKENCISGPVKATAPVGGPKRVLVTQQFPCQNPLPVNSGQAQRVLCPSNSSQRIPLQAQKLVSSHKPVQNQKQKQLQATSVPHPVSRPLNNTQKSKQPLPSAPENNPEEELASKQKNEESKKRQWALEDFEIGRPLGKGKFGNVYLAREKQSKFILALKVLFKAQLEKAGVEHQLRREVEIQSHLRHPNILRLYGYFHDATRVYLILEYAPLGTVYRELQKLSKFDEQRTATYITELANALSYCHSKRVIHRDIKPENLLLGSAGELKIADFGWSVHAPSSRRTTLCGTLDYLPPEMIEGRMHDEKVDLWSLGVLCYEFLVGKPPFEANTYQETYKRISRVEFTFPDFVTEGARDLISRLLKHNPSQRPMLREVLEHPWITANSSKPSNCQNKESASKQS

[1] = Clearance in Sprague-Dawley rat at 1 mg/kg, iv administered using PEG400/water as vehicle; assay type: ADME, organism-based; parameters: dose 1 mg/kg, route intravenous; settings: in vivo
Method in brief: (§1)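 SD rats fasted overnight, given 1 mg/kg iv in PEG400/water (3:1, v/v); three per arm. Blood into K3 EDTA at 5, 15, 30 min, 1, 2, 4, 6, 24 h, spun at 4 °C; plasma extracted with six volumes acetonitrile plus internal standard and quantified by LC-MS/MS (C8 column, formic acid/ACN gradient).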

[2] = Clearance in athymic Nu/Nu rat at 15 mg/kg, iv administered using TPPW as vehicle; assay type: ADME, organism-based; parameters: dose 15 mg/kg, route intravenous; settings: in vivo
Method in brief: (§2)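 Plasma from K3 EDTA blood at 5, 15, 30 min, 1, 2, 4, 6, 24 h; acetonitrile extraction with internal standard, LC-MS/MS on C8 column, 5-95% ACN gradient with 0.05% formic acid.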

[3] = Clearance in athymic Nu/Nu rat at 50 mg/kg, iv administered using TPPW as vehicle; assay type: ADME, organism-based; parameters: dose 50 mg/kg, route intravenous; settings: in vivo; method in brief: as §2
[4] = Volume of distribution in Nu/Nu rat at 15 mg/kg, iv administered using TPPW as vehicle; assay type: ADME, organism-based; parameters: dose 15 mg/kg, route intravenous; settings: in vivo; method in brief: as §2
[5] = Volume of distribution in Nu/Nu rat at 50 mg/kg, iv administered using TPPW as vehicle; assay type: ADME, organism-based; parameters: dose 50 mg/kg, route intravenous; settings: in vivo; method in brief: as §2
[6] = AUC (0 to infinity) in Sprague-Dawley rat at 1 mg/kg, iv administered using PEG400/water as vehicle; assay type: ADME, organism-based; parameters: time infinity, dose 1 mg/kg, route intravenous; settings: plasma; method in brief: as §1
[7] = AUC (0 to infinity) in Nu/Nu rat at 5 mg/kg, iv administered using TPPW as vehicle; assay type: ADME, organism-based; parameters: dose 5 mg/kg, route intravenous, time infinity; settings: plasma; method in brief: as §2
[8] = Half life in Sprague-Dawley rat at 1 mg/kg, iv administered using PEG400/water as vehicle; assay type: ADME, organism-based; parameters: dose 1 mg/kg, route intravenous; settings: in vivo; method in brief: as §1
[9] = Half life in Nu/Nu rat at 5 mg/kg, iv administered using TPPW as vehicle; assay type: ADME, organism-based; parameters: dose 5 mg/kg, route intravenous; settings: in vivo; method in brief: as §2
HCT-116 = experiment: Antitumor activity against human HCT116 cells xenografted in athymic nude rat assessed as tumor stasis at 20 mg/kg, iv administered every other day from day 10 post tumor-injection for 3 weeks […]; assay type: functional, organism-based; parameters: dose 20 mg/kg
Method in brief: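 HCT-116 flank xenografts in nude rats, groups of 10 at mean 301-306 mm³; iv tail-vein dosing in TPPW at 10 mL/kg on days 1,3,5,8,10,12,15,17,19; tumors followed after dosing stopped, study ending day 42 or day 60.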

Rattus norvegicus = experiment: Toxicity in athymic nude rat bearing human HCT116 cells assessed body weight loss up to 20 mg/kg, iv administered every other day from day 10 post tumor-injection for 3 weeks; assay type: organism-based, HCT-116; parameters: dose 20 mg/kg, route intravenous; settings: in vivo, 504 h
Method in brief: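 Subcutaneous flank HCT-116 xenografts in nude rats; at Day 1 groups of 10 with mean tumor 301-306 mm³. Tail-vein iv in TPPW (2% Tween-80, 5% propylene glycol, 10% PG-400, 83% water) at 10 mL/kg, weight-adjusted: days 1,3,5,8,10,12,15,17,19 or days 1-4, 8-11, 15-18. Irinotecan control 100 mg/kg ip weekly ×3.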

- Kd (Aurora kinase A): 5.8 nM
- clearance [1]: 21.1 mL/min/kg
- clearance [2]: 12.5 mL/min/kg
- clearance [3]: 5.23 mL/min/kg
- Vd [4]: 0.8 L/kg
- Vd [5]: 0.62 L/kg
- AUC(0-inf) [6]: 1.4 µM·h
- AUC(0-inf) [7]: 7.7 µM·h
- half-life [8]: 17.5 h
- half-life [9]: 1.1 h
SMILES: Cc1cc(Nc2nc(Sc3ccc(NC(=O)CN4CC[C@@H](C(=O)N5CCC(F)(F)C5)C4)cc3)nn3cccc23)n[nH]1
- Activity (HCT-116): Active
- Activity (Rattus norvegicus): Non-toxic
